Consider 38 compounds from ChEMBL document CHEMBL4229337, “Design, synthesis and biological evaluation of 1-hydroxy-2-phenyl-4-pyridyl-1H-imidazole derivatives as xanthine oxidase inhibitors” (Eur J Med Chem, 2018).

The structures appear in SMILES notation.

T1 sequence (P80457 whole entry): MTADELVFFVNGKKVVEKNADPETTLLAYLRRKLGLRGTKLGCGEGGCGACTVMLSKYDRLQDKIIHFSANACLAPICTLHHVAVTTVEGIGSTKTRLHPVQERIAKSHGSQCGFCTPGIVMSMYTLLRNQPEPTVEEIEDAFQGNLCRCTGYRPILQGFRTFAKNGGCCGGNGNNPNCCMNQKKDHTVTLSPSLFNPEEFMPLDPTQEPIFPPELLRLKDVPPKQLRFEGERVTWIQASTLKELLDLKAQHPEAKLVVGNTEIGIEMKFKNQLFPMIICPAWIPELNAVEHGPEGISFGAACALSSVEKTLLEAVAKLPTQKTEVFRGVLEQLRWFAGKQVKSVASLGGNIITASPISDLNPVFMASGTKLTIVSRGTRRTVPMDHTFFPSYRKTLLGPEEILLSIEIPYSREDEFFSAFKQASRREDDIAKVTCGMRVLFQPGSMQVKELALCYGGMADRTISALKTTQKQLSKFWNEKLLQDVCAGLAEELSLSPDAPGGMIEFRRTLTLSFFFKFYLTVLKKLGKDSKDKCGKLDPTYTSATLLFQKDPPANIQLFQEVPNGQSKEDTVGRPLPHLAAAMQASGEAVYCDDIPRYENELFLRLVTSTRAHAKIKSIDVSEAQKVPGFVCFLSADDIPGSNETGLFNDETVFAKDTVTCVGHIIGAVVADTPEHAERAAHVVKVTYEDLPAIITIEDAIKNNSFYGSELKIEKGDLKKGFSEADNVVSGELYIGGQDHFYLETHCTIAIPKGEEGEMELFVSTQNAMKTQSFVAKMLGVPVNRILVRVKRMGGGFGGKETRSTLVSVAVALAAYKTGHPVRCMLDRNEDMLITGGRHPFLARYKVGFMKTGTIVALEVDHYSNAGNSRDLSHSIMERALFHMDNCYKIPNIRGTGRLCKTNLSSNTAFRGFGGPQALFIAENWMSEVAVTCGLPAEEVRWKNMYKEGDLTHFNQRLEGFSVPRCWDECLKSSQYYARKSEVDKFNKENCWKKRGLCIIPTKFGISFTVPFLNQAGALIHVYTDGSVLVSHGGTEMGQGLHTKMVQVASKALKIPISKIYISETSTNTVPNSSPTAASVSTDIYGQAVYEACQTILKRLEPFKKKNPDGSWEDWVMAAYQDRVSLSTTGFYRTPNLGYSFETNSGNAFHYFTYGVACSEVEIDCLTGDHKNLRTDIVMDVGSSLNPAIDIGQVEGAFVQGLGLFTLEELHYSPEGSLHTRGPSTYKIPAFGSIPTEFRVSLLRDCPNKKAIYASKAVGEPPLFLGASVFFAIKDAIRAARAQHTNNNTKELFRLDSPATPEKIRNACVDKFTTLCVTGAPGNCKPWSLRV

The first series addresses T1, Xanthine dehydrogenase/oxidase (Bos taurus, UniProt P80457). The series is described as follows: Inhibition of bovine xanthine oxidase assessed as reduction in uric acid formation at 10 ug/ml using xanthine as substrate preincubated for 15 mins followed by substrate addition by spectrophotometric analysis. Particulars: cattle; call rule not given here. The gist of the method: (§1)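 XO (15 U/L) in 0.1 M sodium pyrophosphate buffer pH 8.3 with 0.3 mM Na₂EDTA, preincubated 15 min with test compound; reaction started by adding 64 μM xanthine. Inhibition read as lowered uric acid concentration, in triplicate. Single-point screen at 10 µg/mL; compounds above 50% inhibition were then run over a wide concentration range to derive IC₅₀.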
In the case of `CC(C)COc1ccc(-c2nc(-c3ccncc3)cn2O)cc1C#N`, the “inhibition (INH)” value is reported as less than 50%.

For `COc1ccc(-c2nc(-c3cccnc3)cn2O)cc1C#N`, the “inhibition (INH)” value was less than 50%. On to `CC(C)Oc1ccc(-c2nc(-c3cccnc3)cn2O)cc1C#N`, for which the “inhibition (INH)” value is less than 50%.

For the compound `CCC(C)Oc1ccc(-c2nc(-c3cccnc3)cn2O)cc1C#N` (configuration not stated), the “inhibition (INH)” value is less than 50%.

Turning to `N#Cc1cccc(-c2nc(-c3cccnc3)cn2O)c1`, the “inhibition (INH)” value is recorded as less than 50%. Regarding `C=CCOc1ccc(-c2nc(-c3ccncc3)cn2O)cc1C#N`, the “inhibition (INH)” value is on record as less than 50%. Regarding `N#Cc1cccc(-c2nc(-c3ccncc3)cn2O)c1`, the “inhibition (INH)” value is listed as less than 50%.

Another series deals with T1, Xanthine dehydrogenase/oxidase. The series is described as follows: Mixed-type inhibition of bovine xanthine oxidase assessed as reduction in uric acid formation using xanthine as substrate preincubated for 15 mins followed by substrate addition by spectrophotometry based Lineweaver-Burk plot analysis. To be noted: cattle.
For `CC(C)CCOc1ccc(-c2nc(-c3ccncc3)cn2O)cc1C#N`, the “inhibition (INH)” value is “Active”.

Another series shares this target. As to the kind of experiment: Inhibition of bovine xanthine oxidase assessed as reduction in uric acid formation using xanthine as substrate preincubated for 15 mins followed by substrate addition by spectrophotometric analysis.
Settings: not given
The gist of the method:
as §1
One may read the pIC50 as −log10 of the IC50, conventionally taken in molar units. Consider `CCC(C)Oc1ccc(-n2cc(-c3ccncc3)nn2)cc1C#N` (configuration not stated), for which the negative-log IC50 (pIC50) is 4.74. Turning to `COc1ccc(COc2ccc(-n3cc(-c4ccncc4)nn3)cc2C#N)cc1`, the pIC50 is 4.63. As to `CCOC(=O)c1cc(-c2nnc(-c3ccnc(C)c3)[nH]2)ccc1OCC(C)C`, the pIC50 was 7.7. Still for that read-out and setting: to `Cc1cc(-c2n[nH]c(-c3ccc(OCC(C)C)c(C#N)c3)n2)ccn1` belongs 7.77; to `CC(C)CCOc1ccc(-n2cc(-c3ccncc3)nn2)cc1C#N`, 5.09; to `COCCOCCOc1ccc(-c2nc(-c3ccnc(C)c3)n[nH]2)cc1C#N`, 7.51. As a reminder, the IC50 is the midpoint of a concentration-inhibition curve. `CC(C)CCOc1ccc(-c2nc(-c3cccnc3)cn2O)cc1C#N`: the IC50 was determined as 6.73 µM and the pIC50 is 5.17.

Turning to `N#Cc1cc(-c2n[nH]c(-c3ccncc3)n2)ccn1` [TOPIROXOSTAT], the IC50 is 0.0048 µM. For the compound `CC(C)COc1ccc(-c2nc(-c3cccnc3)n[nH]2)cc1[N+](=O)[O-]`, the pIC50 amounted to 5.23. Turning to `CC(C)COc1ccc(-c2nnc(-c3ccnc(Cl)c3)[nH]2)cc1[N+](=O)[O-]`, the negative-log IC50 (pIC50) stood at 8. As for `CC(C)Oc1ccc(-c2nc(-c3ccncc3)cn2O)cc1C#N`, the IC50 is 4.75 µM and the pIC50 is 5.32. As for `CC(C)COc1ccc(-c2nc(-c3cccnc3)cn2O)cc1C#N`, the IC50 turned out to be 10.3 µM and the pIC50 stood at 4.99.

For `CCCCOCCOCCOc1ccc(-c2nnc(-c3ccnc(C)c3)[nH]2)cc1C#N`, the pIC50 stood at 7.59.

For the compound `Cc1cc(-c2nc(-c3ccc(OCC(C)C)c([N+](=O)[O-])c3)n[nH]2)ccn1`, the pIC50 was found to be 8. In the case of `Cc1cc(-c2n[nH]c(-c3ccc(OCC4COC(C)(C)O4)c(C#N)c3)n2)ccn1` (configuration not stated), the pIC50 was 7.22. With `CCC(C)Oc1ccc(-c2nc(-c3ccncc3)cn2O)cc1C#N` (configuration not stated), the IC50 was 4.35 µM and the negative logarithm of the IC50 (pIC50) amounted to 5.36. As for `Cc1cc(-c2nnc(-c3ccc(OCCOCCOCCCl)c(C#N)c3)[nH]2)ccn1`, the pIC50 is 7.68.

For `N#Cc1cc(-n2cc(-c3ccncc3)nn2)ccc1OCc1ccccc1`, the pIC50 was determined as 4.35. With `Cc1cc(-c2nnc(-c3ccc(OCC(=O)O)c(C#N)c3)[nH]2)ccn1`, the pIC50 was 6.96. For the compound `COCCOc1ccc(-c2nc(-c3ccnc(C)c3)n[nH]2)cc1C#N`, the pIC50 came to 7.19. The same measure, in the same setting: the same measure for `COCCOCOc1ccc(-c2nc(-c3ccnc(C)c3)n[nH]2)cc1C#N`: 7.62. Consider `COc1ccc(-c2nc(-c3ccncc3)cn2O)cc1C#N`, for which the IC50 came out at 15.4 µM and the pIC50 is 4.81.

With `CCCCOc1ccc(-n2cc(-c3ccncc3)nn2)cc1C#N`, the pIC50 was 4.68. Turning to `CCCCCOc1ccc(-n2cc(-c3ccncc3)nn2)cc1C#N`, the pIC50 came out at 4.79. In the case of `Cc1cc(-c2n[nH]c(-c3ccc(OCCO)c(C#N)c3)n2)ccn1`, the pIC50 stood at 7.4.

`CC(C)CCOc1ccc(-c2nc(-c3ccncc3)cn2O)cc1C#N`: the IC50 stood at 0.64 µM and the pIC50 is 6.19. Turning to `Cc1cc(-c2n[nH]c(-c3ccc(O)c(C#N)c3)n2)ccn1`, the pIC50 was 7.37.

With `CC(C)Oc1ccc(-n2cc(-c3ccncc3)nn2)cc1C#N`, the pIC50 was determined as 4.6. On to `N#Cc1cc(-n2cc(-c3ccncc3)nn2)ccc1OC1CCCC1`, for which the pIC50 was determined as 5.17. On to `C=CCOc1ccc(-c2nc(-c3cccnc3)cn2O)cc1C#N`, for which the IC50 stood at 9.62 µM and the pIC50 is 5.02. With `COCOc1ccc(-c2nc(-c3ccnc(C)c3)n[nH]2)cc1C#N`, the pIC50 stood at 7.62.

The series is the same for the next values; noted with them: cattle.
Turning to `CC(C)CCOc1ccc(-c2nc(-c3ccncc3)cn2O)cc1C#N`, the “inhibition (INH)” value was “Dose-dependent effect”.
